In ChEMBL document CHEMBL3046951, “Volatile constituents from the leaves of Callicarpa japonica Thunb. and their antibacterial activities” (2004):

Assays:
Assay type in all cases: functional
[1] = tested on: Salmonella typhimurium; experiment: Antimicrobial activity against Salmonella enterica subsp. enterica serovar Typhimurium ATCC 14028 assessed as growth inhibition rate at 13.56 mg/l after 72 hr by spectrophotometry; conditions: ATCC 14028, 72 h, read-out: GI
In short: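 Salmonella Typhimurium ATCC 14028 grown in nutrient broth at 30 °C, precultured 24 h, then subcultured 1:100 for 18 h before testing. Single volatile compounds (>95% pure) were added. OD was read every 24 h over 72 h in a Bioscreen C, with 10% Tween 80 as the comparison control.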

[2] = tested on: Vibrio parahaemolyticus; experiment: Antimicrobial activity against Vibrio parahaemolyticus ATCC 33844 assessed as growth inhibition rate at 13.56 mg/l after 72 hr by spectrophotometry; conditions: ATCC 33844, 72 h, read-out: GI
[3] = tested on: Escherichia coli; experiment: Antimicrobial activity against Escherichia coli O157:H7 ATCC 43894 assessed as growth inhibition rate at 13.56 mg/l after 72 hr by spectrophotometry; conditions: O157:H7 ATCC 43894, 72 h, read-out: GI
[4] = tested on: Staphylococcus aureus; experiment: Antimicrobial activity against Staphylococcus aureus ATCC 25923 assessed as growth inhibition rate at 13.56 mg/l after 72 hr by spectrophotometry; conditions: ATCC 25923, 72 h, read-out: GI
[5] = tested on: Listeria monocytogenes; experiment: Antimicrobial activity against Listeria monocytogenes ATCC 19111 assessed as growth inhibition rate at 13.56 mg/l after 72 hr by spectrophotometry; conditions: ATCC 19111, 72 h, read-out: GI
In short: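 L. monocytogenes was grown at 30 °C in tryptic soy broth, subcultured for 18 h, and exposed to pure volatile compounds (>95% purity). Growth was followed by Bioscreen C optical density every 24 h for 72 h against a 10% Tween 80 control.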

[6] = tested on: Bacillus cereus; experiment: Antimicrobial activity against Bacillus cereus ATCC 11778 assessed as growth inhibition rate at 13.56 mg/l after 72 hr by spectrophotometry; conditions: ATCC 11778, 72 h, read-out: GI
In short: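 Pure volatile compounds (purity >95%; one at 90%) were tested against B. cereus ATCC 11778. The strain was grown at 30 °C in nutrient broth for 24 h, then subcultured for 18 h. Optical density was read in a Bioscreen C every 24 h for 72 h, with 10% Tween 80 as the control.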

CCC/C=C/CO
inhibition of growth at 13.56 µg/mL [1]: 29.1% | inhibition of growth at 13.56 µg/mL [2]: 38.6% | inhibition of growth at 13.56 µg/mL [3]: 31.8% | inhibition of growth at 13.56 µg/mL [4]: 29.5% | inhibition of growth at 13.56 µg/mL [5]: 19.2% | inhibition of growth at 13.56 µg/mL [6]: 52.5%
